A short description of data set [1]: melting temperature; fluorescence melt of hairpins on a sequencing array, two-state fit, raised by 9.35 °C to match UV melts. As to conditions: sodium 0.088 M. The essentials: (§1)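 Cy3 fluorescence of library hairpins on a sequenced MiSeq flow cell, with annealed Cy3 and quencher oligos, was imaged in 50 mM Na-HEPES pH 8.0, 25 mM NaCl in 2.5 °C steps up to 60 °C. Signals were normalised to pre-quench Cy3 and to control variants. Melting temperature and folding enthalpy came from bootstrapped two-state fits, inverse-variance combined over four replicates. Fitted temperatures were raised by 9.35 °C to match UV melts.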

Data set [2] can be described thus: folding enthalpy; higher = less favourable; fluorescence melt of hairpins on a sequencing array, two-state fit. The note with it: sodium 0.088 M. The essentials: as §1

On to GGTCGGCGAAAGCCACC (((.(((....)))))), for which the Tm in data set [1] was found to be 55.3 °C. In data set [2], the folding enthalpy was -14.8 kcal/mol.

Turning to GGTCGGGCGAAAGCCACC (((..(((....)))))), the Tm in data set [1] is 34 °C. Besides, in data set [2], the folding enthalpy is -11.9 kcal/mol.

GGTCGGGGAAACCCGATC (.(((((....))))).): in data set [1], the Tm amounted to 56.7 °C. In addition, in data set [2], the folding enthalpy is -32 kcal/mol.

Turning to GGTCGGGGAAACCTGGCC ((.(.((....)).).)), the Tm in data set [1] amounted to 48.4 °C. In addition, the folding enthalpy in data set [2] was -28.7 kcal/mol.

As to GGTCGGTCGAAAGACACC (((..(((....)))))), the Tm in data set [1] worked out at 33.4 °C. In addition, the folding enthalpy in data set [2] is -13.4 kcal/mol.

For GGTCGTCCGAAAGGAACC (((..(((....)))))), the Tm in data set [1] was 26.3 °C. Moreover, the folding enthalpy in data set [2] was -9.14 kcal/mol.

Regarding GGTCGTCGAAAGACCACC (((.(((....))).))), the Tm in data set [1] was 45.9 °C. Further, in data set [2], the folding enthalpy is -19.8 kcal/mol.

For GGTCGTCGAAAGACTACC (((.(((....))).))), the Tm in data set [1] turned out to be 48.6 °C. Besides, the folding enthalpy in data set [2] is -30.6 kcal/mol.

Turning to GGTCGTGAAAACGACC ((((((....)))))), in data set [1], the Tm is 69.2 °C. In addition, the folding enthalpy in data set [2] was -34.3 kcal/mol.

Turning to GGTCGTGGAAACGCGATC (.(((.(....).))).), the Tm in data set [1] amounted to 43.8 °C. The folding enthalpy in data set [2] was -26.9 kcal/mol.

Take GGTCTAGAAATAGACC ((((((....)))))): the Tm in data set [1] came to 51.8 °C. Moreover, the folding enthalpy in data set [2] is -38.1 kcal/mol.

As for GGTCTCCGAAAGGACACC (((.(((....))).))), the Tm in data set [1] came out at 42.1 °C. Also, in data set [2], the folding enthalpy is -24.5 kcal/mol.

As to GGTCTCCGAAAGGATACC (((.(((....))).))), the Tm in data set [1] stood at 48.1 °C. Also, the folding enthalpy in data set [2] was -26.8 kcal/mol.

As for GGTCTCGAAAGAGAGACC ((((((....)))..))), the Tm in data set [1] stood at 54.9 °C. Also, the folding enthalpy in data set [2] is -29.6 kcal/mol.

As for GGTCTCGAAAGAGGGACC ((((((....)))..))), in data set [1], the Tm was 44 °C. For the same sequence, the folding enthalpy in data set [2] was -22.4 kcal/mol.

For the sequence GGTCTCGAAAGAGTAACC ((((((....)))..))), the Tm in data set [1] was 35.1 °C. The folding enthalpy in data set [2] was -21.9 kcal/mol.

In the case of GGTCTCGAAAGAGTGACC ((((((....)))..))), in data set [1], the Tm was determined as 39.8 °C. Moreover, the folding enthalpy in data set [2] was -24.5 kcal/mol.

GGTCTCGGAAACGAGGTC (..((((....))))..): the Tm in data set [1] amounted to 38.2 °C. Besides, the folding enthalpy in data set [2] was -15.9 kcal/mol.

With GGTCTGCGAAAGCAAACC (((.(((....))).))), in data set [1], the Tm was found to be 47.1 °C. Further, the folding enthalpy in data set [2] was -26.9 kcal/mol.

GGTCTTGGAAACAAGGCC ((.((((....)))).)): the Tm in data set [1] was 54.7 °C. The folding enthalpy in data set [2] is -48.6 kcal/mol.

For the sequence GGTGAAGGAAACCTCACC (((((.(....).))))), the Tm in data set [1] worked out at 46.2 °C. In addition, the folding enthalpy in data set [2] was -29.6 kcal/mol.

For GGTGAAGGAAACTTCATC (.(((((....))))).), in data set [1], the Tm worked out at 42.1 °C. Besides, the folding enthalpy in data set [2] was -25.3 kcal/mol.

As to GGTGACGAAAGTCACACC ((((((....)))..))), in data set [1], the Tm is 56 °C. Also, the folding enthalpy in data set [2] is -7.84 kcal/mol.

In the case of GGTGACGAAAGTCCGACC ((((((....)))..))), the Tm in data set [1] was 39 °C. The folding enthalpy in data set [2] was -15.3 kcal/mol.

Turning to GGTGACGAAAGTCCTACC ((((((....)))..))), in data set [1], the Tm was found to be 33.5 °C. The folding enthalpy in data set [2] is -13.8 kcal/mol.

As to GGTGACGAAAGTCTACC ((((((....))).))), in data set [1], the Tm amounted to 49 °C. The folding enthalpy in data set [2] was -21.4 kcal/mol.

GGTGACGGAAACGTTGCC ((..(((....)))..)): in data set [1], the Tm is 48.1 °C. The folding enthalpy in data set [2] is -34.3 kcal/mol.

For GGTGAGCCGAAAGGCACC (((..(((....)))))), in data set [1], the Tm is 44.3 °C. For the same sequence, the folding enthalpy in data set [2] is -13.2 kcal/mol.

As to GGTGAGCGAAAGCTACC (((.(((....)))))), the Tm in data set [1] amounted to 51.7 °C. For the same sequence, in data set [2], the folding enthalpy was -19.2 kcal/mol.

Turning to GGTGAGGGAAACCTCGTC (..((((....))))..), the Tm in data set [1] worked out at 33.2 °C. Further, the folding enthalpy in data set [2] was -13.3 kcal/mol.

In the case of GGTGAGGGAAACTTCACC (((((.(....).))))), the Tm in data set [1] worked out at 46.8 °C. Moreover, the folding enthalpy in data set [2] was -32.1 kcal/mol.

For GGTGAGTCGAAAGACACC (((..(((....)))))), in data set [1], the Tm is 39.5 °C. Besides, the folding enthalpy in data set [2] was -17.9 kcal/mol.

Consider GGTGATCGAAAGATAACC (((.(((....))).))), for which, in data set [1], the Tm was determined as 47.7 °C. In data set [2], the folding enthalpy is -29.5 kcal/mol.

As to GGTGATGGAAACATCACC (((((((....))))))), the Tm in data set [1] turned out to be 65.6 °C. Moreover, in data set [2], the folding enthalpy is -39.6 kcal/mol.

GGTGATGGAAACATCATC (.(((((....))))).): the Tm in data set [1] was 47.8 °C. Besides, the folding enthalpy in data set [2] was -30.6 kcal/mol.

Take GGTGATGGAAACATTACC (((.(((....))).))): in data set [1], the Tm came to 45.2 °C. Besides, the folding enthalpy in data set [2] is -30.2 kcal/mol.

Consider GGTGATGGAAACGTCACC (((((.(....).))))), for which the Tm in data set [1] stood at 53.5 °C. For the same sequence, the folding enthalpy in data set [2] was -49.9 kcal/mol.

As to GGTGATGGAAACGTTACC (((.(.(....).).))), the Tm in data set [1] stood at 30.4 °C. Also, in data set [2], the folding enthalpy was -19.2 kcal/mol.

Turning to GGTGCACGAAAGTGAACC (((.(((....))).))), the Tm in data set [1] amounted to 61.4 °C. In data set [2], the folding enthalpy was -35.3 kcal/mol.

Turning to GGTGCAGGAAACTACACC ((((.((....)).)))), the Tm in data set [1] was found to be 43.4 °C. Besides, in data set [2], the folding enthalpy is -32.1 kcal/mol.

On to GGTGCAGGAAACTGTACC (((.(((....))).))), for which the Tm in data set [1] was found to be 52.6 °C. The folding enthalpy in data set [2] is -45.4 kcal/mol.

In the case of GGTGCCGAAAGGCAAACC ((((((....)))..))), the Tm in data set [1] is 50.9 °C. The folding enthalpy in data set [2] is -14.6 kcal/mol.

Regarding GGTGCCGAAAGGCACACC ((((((....)))..))), in data set [1], the Tm came out at 58 °C. The folding enthalpy in data set [2] is -6.62 kcal/mol.

Turning to GGTGCCGAAAGGCCCACC ((((((....)))..))), the Tm in data set [1] amounted to 50.6 °C. For the same sequence, the folding enthalpy in data set [2] is -11.4 kcal/mol.

For GGTGCCGAAAGGCGTACC ((((((....)))..))), the Tm in data set [1] was 48.5 °C. The folding enthalpy in data set [2] is -15.5 kcal/mol.

Take GGTGCCGGAAACGGTGCC ((..(((....)))..)): the Tm in data set [1] came out at 56.6 °C. Moreover, in data set [2], the folding enthalpy was -41.5 kcal/mol.

With GGTGCGACGAAAGTCACC (((..(((....)))))), in data set [1], the Tm turned out to be 42.5 °C. Further, the folding enthalpy in data set [2] was -16.5 kcal/mol.

As to GGTGCGGCGAAAGCCACC (((..(((....)))))), in data set [1], the Tm came out at 48.2 °C. The folding enthalpy in data set [2] was -14 kcal/mol.

As to GGTGCTCCGAAAGGAACC (((..(((....)))))), in data set [1], the Tm came to 32.5 °C. The folding enthalpy in data set [2] is -11.3 kcal/mol.

GGTGCTGCGAAAGCAACC (((..(((....)))))): the Tm in data set [1] came to 43.8 °C. The folding enthalpy in data set [2] was -14.4 kcal/mol.

Take GGTGCTGGAAACAACACC ((((.((....)).)))): the Tm in data set [1] was determined as 46 °C. Further, the folding enthalpy in data set [2] is -37.6 kcal/mol.

For GGTGCTGGAAACGGTACC (((.(.(....).).))), the Tm in data set [1] worked out at 41.2 °C. For the same sequence, the folding enthalpy in data set [2] is -35.8 kcal/mol.

On to GGTGGACGAAAGTCGACC (((.(((....))).))), for which the Tm in data set [1] was determined as 57.2 °C. In addition, the folding enthalpy in data set [2] was -39.9 kcal/mol.

On to GGTGGAGAAATCCACC ((((((....)))))), for which the Tm in data set [1] turned out to be 59.8 °C. In data set [2], the folding enthalpy is -33.1 kcal/mol.

The values above are taken from the array DNA melting data of Ke et al. (doi:10.1101/2024.01.08.574731).
